Assay results published in ChEMBL document CHEMBL1165973, “Design, synthesis and antibacterial activity of novel andrographolide derivatives” (Bioorg Med Chem, 2010).
Calls of active or inactive are those of the source. No cut-off for these calls is given here.

How the values were obtained:
[1] = test system: Pseudomonas aeruginosa; experiment: Antibacterial activity at Pseudomonas aeruginosa PAO1 at 2 mM; format: functional, organism-based
[2] = test system: Pseudomonas aeruginosa PAO1; experiment: Inhibition of Pseudomonas aeruginosa PAO1 quorum sensing assessed as inhibition of pycocyanin production at 0.5 mM after 24 hrs by spectrometry
Outline: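 PAO1 grown overnight in LB, washed in fresh medium and diluted to OD600 0.05. Aliquots were grown 24 h in tubes with compound at 0.5 mM. Pyocyanin was extracted from filtered culture supernatant and quantified by a published method. Significance versus untreated control was set at P < 0.05.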

[3] = test system: Pseudomonas aeruginosa PAO1; experiment: Inhibition of Pseudomonas aeruginosa PAO1 quorum sensing assessed as inhibition of protease production at 0.5 mM after 10 hrs by colorimetric method
Outline: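 PAO1 grown overnight at 37 °C in PB medium ([…]), washed, diluted to OD600 0.05 and grown to midlog. Cells were washed again, reset to OD600 0.05 and cultured 10 h with compound at 0.5 mM. Filtered supernatant was incubated with azocasein in 10 mM Tris pH 7.2 and 1 mM CaCl₂ for 4 h at 37 °C with agitation, then quenched with NaOH and centrifuged.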

C=C1CC[C@@H]2[C@](C)(CO)[C@H](O)CC[C@@]2(C)[C@@H]1C/C=C1/C(=O)OC[C@H]1OC(=O)CCCCC1CCCC1
Activity [1]: inactive | inhibition [2]: Active | inhibition [3]: Active

C=C1CC[C@@H]2[C@]3(C)COC(C)(C)O[C@@H]3CC[C@@]2(C)[C@@H]1C/C=C1/C(=O)OC[C@H]1OC(=O)CCCCCCCCCCC
Activity [1]: inactive

C=C1CC[C@@H]2[C@](C)(CO)[C@H](O)CC[C@@]2(C)[C@@H]1C/C=C1/C(=O)OC[C@H]1OC(=O)CC12CC3CC(CC(C3)C1)C2
Activity [1]: inactive | inhibition [2]: Active | inhibition [3]: Active

C=C1CC[C@@H]2[C@]3(C)COC(C)(C)O[C@@H]3CC[C@@]2(C)[C@@H]1C/C=C1/C(=O)OC[C@H]1OC(=O)CCCCC
Activity [1]: inactive

C=C1CC[C@@H]2[C@]3(C)COC(C)(C)O[C@@H]3CC[C@@]2(C)[C@@H]1C/C=C1/C(=O)OC[C@H]1OC(=O)/C=C/c1ccco1
Activity [1]: inactive

C=C1CC[C@@H]2[C@](C)(CO)[C@H](O)CC[C@@]2(C)[C@@H]1C/C=C1/C(=O)OC[C@H]1OC(=O)CCCCCCC
Activity [1]: inactive | inhibition [2]: Active

C=C1CC[C@@H]2[C@]3(C)COC(C)(C)O[C@@H]3CC[C@@]2(C)[C@@H]1C/C=C1/C(=O)OC[C@H]1OC(=O)CCCC
Activity [1]: inactive

C=C1CC[C@@H]2[C@](C)(CO)[C@H](O)CC[C@@]2(C)[C@@H]1C/C=C1/C(=O)OC[C@H]1OC(=O)CCCC
Activity [1]: inactive | inhibition [2]: Active

C=C1CC[C@@H]2[C@]3(C)COC(C)(C)O[C@@H]3CC[C@@]2(C)[C@@H]1C/C=C1/C(=O)OC[C@H]1OC(=O)/C=C/C1CCCCC1
Activity [1]: inactive

C=C1CC[C@@H]2[C@]3(C)COC(C)(C)O[C@@H]3CC[C@@]2(C)[C@@H]1C/C=C1/C(=O)OC[C@H]1OC(=O)/C=C/C
Activity [1]: inactive

C=C1CC[C@@H]2[C@](C)(CO)[C@H](O)CC[C@@]2(C)[C@@H]1C/C=C1/C(=O)OC[C@H]1OC(=O)CCCCCCCCCCC
Activity [1]: inactive | inhibition [2]: Active | inhibition [3]: Active

C=C1CC[C@@H]2[C@](C)(CO)[C@H](O)CC[C@@]2(C)[C@@H]1C/C=C1/C(=O)OC[C@H]1OC(=O)CCCCC
Activity [1]: inactive | inhibition [2]: Active | inhibition [3]: Active

C=C1CC[C@@H]2[C@](C)(CO)[C@H](O)CC[C@@]2(C)[C@@H]1C/C=C1/C(=O)OC[C@H]1OC(=O)/C=C/C1CCCCC1
Activity [1]: inactive | inhibition [2]: Active | inhibition [3]: Active

C=C1CC[C@@H]2[C@](C)(CO)[C@H](O)CC[C@@]2(C)[C@@H]1C/C=C1/C(=O)OC[C@H]1OC(=O)/C=C/C
Activity [1]: inactive | inhibition [2]: Active | inhibition [3]: Active

C=C1CC[C@@H]2[C@]3(C)COC(C)(C)O[C@@H]3CC[C@@]2(C)[C@@H]1C/C=C1/C(=O)OC[C@H]1OC(=O)CCCCCCC
Activity [1]: inactive

C=C1CC[C@@H]2[C@](C)(CO)[C@H](O)CC[C@@]2(C)[C@@H]1C/C=C1/C(=O)OC[C@H]1OC(=O)CCCC[C@H]1CCSS1
inhibition [2]: Active | inhibition [3]: Active

C=C1CC[C@@H]2[C@](C)(CO)[C@H](O)CC[C@@]2(C)[C@@H]1C/C=C1/C(=O)OC[C@H]1O
inhibition [2]: Active

C=C1CC[C@@H]2[C@](C)(CO)[C@H](O)CC[C@@]2(C)[C@@H]1C/C=C1/C(=O)OC[C@H]1OC(=O)/C=C/c1ccco1
Activity [1]: inactive | inhibition [2]: Active | inhibition [3]: Active

C=C1CC[C@@H]2[C@]3(C)COC(C)(C)O[C@@H]3CC[C@@]2(C)[C@@H]1C/C=C1/C(=O)OC[C@H]1OC(=O)CCCC1CCCC1
Activity [1]: inactive

C=C1CC[C@@H]2[C@]3(C)COC(C)(C)O[C@@H]3CC[C@@]2(C)[C@@H]1C/C=C1/C(=O)OC[C@H]1OC(=O)C12CC3CC(CC(C3)C1)C2
Activity [1]: inactive
